# Measurements taken from ChEMBL document CHEMBL1125032, “Structure-activity relationship of antiestrogens. Effect of the side chain and its position on the activity of 2,3-diaryl-2H-1-benzopyrans” (J Med Chem, 1990).
# Experiments:
# [1] = biological target: T1, Estrogen receptor (Rattus norvegicus) (UniProt P06211+Q62986); experiment: Relative binding affinity against estrogen receptor(ER); assay type: protein assay
# How it was run: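 Uterine cytosol came from immature rats primed with 0.1 µg E2 24 h before sacrifice. It was incubated 18–20 h at 4 °C, in triplicate, with competitor (10⁻⁴–10⁻⁹ M) and ³H-E2 (5×10⁻⁹ M) in TEA buffer, pH 7.4, containing 7% DMF. Free ligand was removed with charcoal-dextran (20 min), and bound radioactivity was measured by scintillation counting.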
# [2] = biological target: Estrogen receptor beta (Rattus norvegicus) (UniProt Q62986); experiment: Mean percent inhibition of Estrogen receptor beta in rat; design: concentration or dose not given beside the values; details: concentration not given here
# How it was run: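 Immature female rats were dosed subcutaneously with 10 µg/rat for three days together with 0.3 µg E2 at a separate site. Uterine weight was read 24 h after the last dose. Inhibition of E2-stimulated uterine growth was calculated from the mean uterine weights of the vehicle-alone, E2-alone and compound-plus-E2 groups.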
# [3] = biological target: Anti-estrogen binding site (AEBS) (Homo sapiens) (UniProt Q15125+Q9UBM7); experiment: Relative binding affinity against Antiestrogen binding site(AEBS); assay type: functional; details: Rattus norvegicus
# How it was run: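 Rat liver microsomal fraction was first incubated 2 h at 4 °C with 2 µM diethylstilbestrol to saturate ER sites. It was then incubated 18 h at 4 °C with competitor (1×10⁻⁹ to 3×10⁻⁶ M) and ³H-tamoxifen (1×10⁻⁹ M) in 35% DMF–TEA buffer. Charcoal-dextran was added for 15 min at 4 °C, the tubes were centrifuged at 1000g, and the supernatant was counted.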
# [4] = biological target: T1, Estrogen receptor (Rattus norvegicus); experiment: Antiestrogenic activity in presence of unlabeled estradiol as mean uterine weight in rats after 0.3 ug dose; assay type: functional
# How it was run: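 Immature female Charles Foster rats (21–23 days old, 25–40 g) were given 10 µg/rat of compound subcutaneously in 0.1 mL propylene glycol–0.9% saline (1:1, v/v) on three consecutive days. They were co-injected with 0.3 µg E2 at a different site. Controls got E2 plus vehicle. Uteri were weighed 24 h after the last injection. Values are mean ± SD, 6–9 animals.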
# [5] = biological target: T1, Estrogen receptor (Rattus norvegicus); experiment: Estrogenic activity as mean uterine weight in rats on 10 ug dose; assay type: functional
# How it was run: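 Immature female Charles Foster rats (21–23 days old, 25–40 g) received 10 µg/rat subcutaneously, suspended in 0.1 mL propylene glycol–0.9% saline (1:1, v/v), daily for three days. Controls received vehicle alone. Uterine wet weight was taken at autopsy 24 h after the final dose and given as mean ± SD in mg from 6–9 animals.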
# Chain of Estrogen receptor beta (Rattus norvegicus) (Q62986 whole entry): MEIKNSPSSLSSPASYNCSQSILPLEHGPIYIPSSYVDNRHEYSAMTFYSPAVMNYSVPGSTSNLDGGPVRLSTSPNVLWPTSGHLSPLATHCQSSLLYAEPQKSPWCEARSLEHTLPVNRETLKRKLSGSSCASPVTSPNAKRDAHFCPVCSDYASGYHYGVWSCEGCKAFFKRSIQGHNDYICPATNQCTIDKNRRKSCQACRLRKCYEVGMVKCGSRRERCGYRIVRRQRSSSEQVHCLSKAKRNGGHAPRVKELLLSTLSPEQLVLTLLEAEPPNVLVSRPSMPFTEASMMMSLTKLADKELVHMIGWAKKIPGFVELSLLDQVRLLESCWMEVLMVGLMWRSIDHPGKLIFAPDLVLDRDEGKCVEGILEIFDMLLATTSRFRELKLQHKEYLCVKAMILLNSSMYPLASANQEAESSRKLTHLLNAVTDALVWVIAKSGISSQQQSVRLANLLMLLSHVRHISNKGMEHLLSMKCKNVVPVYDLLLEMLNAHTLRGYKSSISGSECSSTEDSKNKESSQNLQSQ
relative binding affinity (RBA) [1],inhibition [2],relative binding affinity (RBA) [3],Mean weight [4],Mean weight [5],SMILES
0.4,48%,66,–,–,COc1ccc2c(c1)OC(c1ccc(OCCN3CCCC3)cc1)C(c1ccccc1)=C2 (configuration not stated)
–,0%,–,45.9 mg,8.7 mg,CCCCNCC(O)COc1ccc(C2Oc3ccccc3C=C2c2ccccc2)cc1 (configuration not stated)
2.1,0%,51,40.6 mg,34.5 mg,CCC1=C(c2ccccc2)C(c2ccc(OCCN3CCCC3)cc2)Oc2cc(OC)ccc21 (configuration not stated)
0.05,0%,–,45.5 mg,12.6 mg,Oc1ccc(C2Oc3ccccc3C=C2c2ccccc2)cc1 (configuration not stated)
0.5,56%,134,26.6 mg,–,C1=C(c2ccccc2)C(c2ccc(OCCN3CCCC3)cc2)Oc2ccccc21 (configuration not stated)
0.3,75%,225,–,–,C1=C(c2ccccc2)C(c2ccc(OCCN3CCCCC3)cc2)Oc2ccccc21 (configuration not stated)
–,–,–,38.8 mg,20.7 mg,OCC(O)COc1ccc(C2Oc3ccccc3C=C2c2ccccc2)cc1 (configuration not stated)
0.24,61%,153,23.1 mg,19.3 mg,C1=C(c2ccccc2)C(c2ccc(OCCN3CCCCCC3)cc2)Oc2ccccc21 (configuration not stated)
9.9,56%,150,27 mg,27.2 mg,CC1=C(c2ccccc2)C(c2ccc(OCCN3CCCC3)cc2)Oc2ccccc21 (configuration not stated)
< 0.001,0%,–,42.2 mg,17.4 mg,C1=C(c2ccccc2)C(c2cccc(OCCN3CCCCC3)c2)Oc2ccccc21 (configuration not stated)
0.11,30%,98,36.5 mg,33.9 mg,CN(C)CCOc1ccc(C2Oc3ccccc3C=C2c2ccccc2)cc1 (configuration not stated)
< 0.001,0%,–,43.1 mg,11.1 mg,C1=C(c2ccccc2)C(c2ccccc2OCCN2CCCCC2)Oc2ccccc21 (configuration not stated)
